Assay results from ChEMBL document CHEMBL1155459, “On-bead screening of a combinatorial fumaric acid derived peptide library yields antiplasmodial cysteine protease inhibitors with unusual peptide sequences” (J Med Chem, 2009).
Activity calls are given as the source filed them. No cut-off for these calls is given here. Square brackets hold non-standard residues; d marks the D form. Peptide text beside a SMILES is read from it. * marks the point of attachment. Fumaroyl(GlyGlyPheOH) = O=C(/C=C/C(=O)*)NCC(=O)NCC(=O)N[C@@H](Cc1ccccc1)C(=O)O; Chg = N[C@H](C(=O)O)C1CCCCC1; Dap = NC[C@H](N)C(=O)O

Assays:
Plasmodium falciparum [1] = assay: Inhibition of Plasmodium falciparum recombinant falcipain-2 expressed in Escherichia coli at 100 uM after 20 min by spectrofluorometry
In short: (§1)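 Single-point screen at 100 μM inhibitor (final). Recombinant enzyme in 50 mM acetate pH 5.5, 5 mM EDTA, 200 mM NaCl, 5 mM DTT, 10% DMSO final; Cbz-Phe-Arg-AMC 40 μM (or Cbz-Leu-Arg-AMC 25 μM) hydrolysis followed by fluorescence (ex 380/em 460 nm). % inhibition = 100(1 − vi/vc) from progress-curve slopes vs DMSO control; at least two independent assays.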

Procathepsin L = Procathepsin L (Bos taurus, UniProt P25975); assay: Inhibition of bovine spleen cathepsin L
In short: (§2)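 Cathepsin L (bovine spleen) or B (human liver) hydrolysis of Cbz-Phe-Arg-AMC (40 μM) followed by fluorescence for 5-10 min without preincubation at 0.1-80 μM inhibitor, 10% DMSO final.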

[2] = target: Rhodesain (Trypanosoma brucei rhodesiense) (UniProt Q95PM0); assay: Inhibition of Trypanosoma brucei rhodesiense rhodesain after 12 hrs by fluorescence spectroscopy-based on-bead assay; set-up: concentration or dose not given beside the values; details: concentration not given here
In short: (§3)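 Library members on resin (PEGA, theoretical loading 0.40 mmol/g; added as DMSO suspension, 0.64 mM final inhibitor) preincubated with enzyme 12 h, then Cbz-Phe-Arg-AMC 40 μM added; AMC release followed by fluorescence (ex 380/em 460 nm). Kinetics compared with inhibitor-free amino-PEGA resin.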

[3] = Inhibition of Plasmodium falciparum falcipain-2 after 12 hrs by fluorescence spectroscopy-based on-bead assay; set-up: concentration or dose not given beside the values; details: concentration not given here; in short: as §3
Rhodesain = Rhodesain (Trypanosoma brucei rhodesiense, UniProt Q95PM0); assay: Inhibition of Trypanosoma brucei rhodesiense recombinant rhodesain
[4] = target: Rhodesain (Trypanosoma brucei rhodesiense) (UniProt Q95PM0); assay: Inhibition of Trypanosoma brucei rhodesiense recombinant rhodesain at 100 uM; in short: as §1
[5] = Inhibition of Plasmodium falciparum recombinant falcipain-2 expressed in Escherichia coli […] using Cbz-Leu-Arg-AMC as substrate by spectrofluorometry
Cathepsin B [6] = target: T1, Cathepsin B (Homo sapiens, UniProt P07858); assay: Inhibition of human liver cathepsin B at 100 uM
[7] = Inhibition of Plasmodium falciparum falcipain-2 by fluorescence enzyme assay
Cathepsin B [8] = target: T1, Cathepsin B; assay: Inhibition of human liver cathepsin B; in short: as §2
Plasmodium falciparum [9] = assay: Antiplasmodial activity against Plasmodium falciparum FCBR by fluorometric method; type: functional, organism-based, FCBR/Columbia; details: Plasmodium falciparum, FCBR/Columbia; read-out: IC50
[10] = Inhibition of Plasmodium falciparum recombinant falcipain-2 expressed in Escherichia coli after 20 min using Cbz-Phe-Arg-AMC as substrate by spectrofluorometry; details: in the assay text read “over 5-10 min” for “after 20 min”
In short: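 Continuous assay without preincubation. Recombinant falcipain-2 in 50 mM acetate pH 5.5, 5 mM EDTA, 200 mM NaCl, 5 mM DTT, 10% DMSO final; Cbz-Phe-Arg-AMC (40 μM, Km 21.5 μM) or Cbz-Leu-Arg-AMC (25 μM, Km 8.4 μM). Fluorescence monitored 5-10 min at 0.1-80 μM inhibitor. Ki from Dixon plot, corrected to zero substrate; at least two independent assays.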

[11] = tested on: Trypanosoma brucei brucei; assay: Antitrypanosomal activity against Trypanosoma brucei brucei; type: functional, organism-based
Cathepsin B [12] = target: T1, Cathepsin B; assay: Inhibition of human liver cathepsin B at 200 uM measured before dialysis
In short: (§4)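 Human liver cathepsin B activity measured with 200 μM inhibitor before and after 3 h of continuous dialysis against assay buffer, to test reversibility.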

Cathepsin B [13] = target: T1, Cathepsin B; assay: Inhibition of human liver cathepsin B at 200 uM measured after dialysis; in short: as §4
[14] = target: Rhodesain (Trypanosoma brucei rhodesiense) (UniProt Q95PM0); assay: Inhibition of Trypanosoma brucei rhodesiense recombinant rhodesain at 200 uM

Chain of Rhodesain (Q95PM0 whole entry): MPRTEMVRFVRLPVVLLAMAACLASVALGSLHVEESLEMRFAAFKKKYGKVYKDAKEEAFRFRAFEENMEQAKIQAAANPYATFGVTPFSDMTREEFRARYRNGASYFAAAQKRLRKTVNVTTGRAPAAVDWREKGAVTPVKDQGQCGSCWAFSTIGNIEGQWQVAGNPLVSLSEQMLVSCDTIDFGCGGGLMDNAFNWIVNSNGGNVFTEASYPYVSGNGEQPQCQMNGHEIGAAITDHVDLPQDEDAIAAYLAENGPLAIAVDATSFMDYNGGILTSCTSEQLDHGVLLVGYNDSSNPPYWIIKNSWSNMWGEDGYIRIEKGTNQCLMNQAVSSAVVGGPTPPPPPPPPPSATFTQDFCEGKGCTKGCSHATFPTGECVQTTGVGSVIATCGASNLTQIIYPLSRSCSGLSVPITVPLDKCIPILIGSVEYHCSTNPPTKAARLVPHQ
Chain of Rhodesain (Trypanosoma brucei rhodesiense) (Q95PM0 1-450): as the sequence (Q95PM0 whole entry) above
Chain of Procathepsin L (P25975 whole entry): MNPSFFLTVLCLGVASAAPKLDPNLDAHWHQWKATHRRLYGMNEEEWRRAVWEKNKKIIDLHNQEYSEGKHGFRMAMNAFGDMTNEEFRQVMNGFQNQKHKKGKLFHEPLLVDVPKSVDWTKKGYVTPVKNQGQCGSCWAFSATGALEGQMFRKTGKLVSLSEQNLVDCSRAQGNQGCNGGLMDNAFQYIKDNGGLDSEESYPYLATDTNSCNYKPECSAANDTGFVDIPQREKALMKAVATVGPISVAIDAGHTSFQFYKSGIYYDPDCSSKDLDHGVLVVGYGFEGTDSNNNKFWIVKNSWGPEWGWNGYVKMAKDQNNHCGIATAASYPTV

SMILES	inhibition (Plasmodium falciparum [1]) [%]	Ki (Procathepsin L) [µM]	inhibition [2] [%]	inhibition [3] [%]	Ki (Rhodesain) [µM]	inhibition [4] [%]	Ki [5] [µM]	inhibition (Cathepsin B [6])	Ki [7] [µM]	Ki (Cathepsin B [8]) [µM]	IC50 (Plasmodium falciparum [9]) [µM]	Ki [10] [µM]	IC50 [11]	inhibition (Cathepsin B [12]) [%]	inhibition (Cathepsin B [13]) [%]	inhibition [14] [%]
CC(C)C[C@H](NC(=O)[C@H](C)NC(=O)/C=C/C(=O)N[C@@H](C)C(=O)NCC(=O)N[C@@H](Cc1ccccc1)C(=O)O)C(=O)N[C@@H](CC(C)C)C(=O)N[C@H](C(N)=O)C(C)C (HELM PEPTIDE1{[C[C@H](NC(=O)/C=C/C(=O)[*:2])C(=O)NCC(=O)N[C@@H](Cc1ccccc1)C(=O)O].A.L.L.V.[am]}$$$$V2.0)	86	33.6	67	58	1.3	96	9.5	45%	–	–	–	–	–	–	–	–
CC(C)C[C@H](NC(=O)[C@H]1O[C@@H]1C(=O)O)C(=O)NCCCCN=C(N)N [E-64]	–	–	–	–	–	–	–	–	0.29	–	–	–	–	–	–	–
CC(=O)NC[C@H](NC(=O)/C=C/C(=O)NCC(=O)NCC(=O)N[C@@H](Cc1ccccc1)C(=O)O)C(=O)N[C@@H](CC(C)C)C(=O)N[C@@H](CC(C)C)C(=O)N[C@H](C(N)=O)C(C)C (HELM PEPTIDE1{[O=C(/C=C/C(=O)[*:2])NCC(=O)NCC(=O)N[C@@H](Cc1ccccc1)C(=O)O].[O=C([C@H](CN[*:3])N[*:1])[*:2]].L.L.V.[am]}|PEPTIDE2{[ac]}$PEPTIDE1,PEPTIDE2,2:R3-1:R2$$$V2.0)	79	40	60	54	1.8	87	11.8	inactive	–	–	–	–	–	–	–	–
CC(=O)NC[C@H](NC(=O)/C=C/C(=O)NCC(=O)NCC(=O)N[C@@H](Cc1ccccc1)C(=O)O)C(=O)N[C@H](C(=O)N[C@@H](C)C(=O)N[C@H](C(N)=O)C(C)C)C1CCCCC1 ({Fumaroyl(GlyGlyPheOH)}-[Dap](Ac)[Chg]AV-NH2)	83	–	25	23	0.3	95	–	83%	–	12.4	22	7	Not Active	–	–	–
CC(C)[C@H](NC(=O)[C@@H](NC(=O)[C@@H](NC(=O)[C@H](CC(N)=O)NC(=O)/C=C/C(=O)NCC(=O)NCC(=O)N[C@@H](Cc1ccccc1)C(=O)O)C1CCCCC1)C(C)C)C(N)=O (HELM PEPTIDE1{[O=C(/C=C/C(=O)[*:2])NCC(=O)NCC(=O)N[C@@H](Cc1ccccc1)C(=O)O].N.[O=C([C@@H](N[*:1])C1CCCCC1)[*:2]].V.V.[am]}$$$$V2.0)	90	37.5	46	61	0.08	96	–	100%	–	1.4	32	5.2	Not Active	74	73	–
N=C(N)c1ccc(OCCCCCOc2ccc(C(=N)N)cc2)cc1	–	–	–	–	–	–	–	–	–	–	–	–	–	–	–	28
